Assay results as given in the EternaBench riboswitch data.

Key:
MS2 coat protein [1] = assay: apparent Kd, MS2 coat protein; higher = weaker binding; RNA-MaP array; theophylline 2 mM where present
In short: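 Designs were transcribed by stalled E. coli RNA polymerase on Illumina sequencing-chip clusters. They were titrated with SNAP-549-labelled MS2 coat protein from 0.7 or 1.5 nM, doubling to 3 µM, without and then with constant ligand. Buffer: 100 mM Tris-HCl pH 7.5, 80 mM KCl, 4 mM MgCl2, BSA, DTT, yeast tRNA, Tween-20. Green signal was normalised to red-channel RNA signal and control-cluster median Fmax. Apparent Kd is the median of filtered per-cluster binding-curve fits.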

MS2 coat protein [2] = assay: apparent Kd, MS2 coat protein; higher = weaker binding; RNA-MaP array
In short: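 The designed RNAs, transcribed from sequenced DNA templates on an Illumina sequencing chip, were incubated with fluorescently labeled MS2 coat protein at room temperature. Protein ranged from 1.5 nM to 3 μM, with 0.8–1.5 h incubation at the lowest and 10–20 min at the highest concentrations, in Tris-HCl pH 7.5 buffer with KCl, MgCl2, BSA, DTT, tRNA and Tween20, with or without input ligand. The median of per-cluster binding-curve fits gives the apparent Kd, and designs measured on fewer than 10 clusters were excluded.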

[3] = designed as: OFF switch for theophylline, no ligand
[4] = ligand present: theophylline, designed as: OFF switch for theophylline
[5] = designed as: ON switch for theophylline, no ligand
[6] = ligand present: theophylline, designed as: ON switch for theophylline
[7] = designed as: OFF switch for flavin mononucleotide, no ligand
[8] = ligand present: flavin mononucleotide, designed as: OFF switch for flavin mononucleotide
[9] = designed as: ON switch for flavin mononucleotide, no ligand
[10] = ligand present: flavin mononucleotide, designed as: ON switch for flavin mononucleotide

UGCUGACAAGGACAUGGAUGAUCAGCUGAUACCAGCCUGGAAACAGGCCCUUGGCAGCAGCACAUGAGGAUCACCCAUGUAAUAA
apparent Kd (MS2 coat protein [1]; [3]): 33.7 nM | apparent Kd (MS2 coat protein [1]; [4]): 66.3 nM

AUCGUACCUGAUGAUACCAGCAUGUGAUCAUAACAUGAGGAUCACCCAUGUAAUCAGUGAUGCCCUUGGCAGCAUAGUCGAUACA
apparent Kd (MS2 coat protein [1]; [5]): 153 nM | apparent Kd (MS2 coat protein [1]; [6]): 55.9 nM

UUGGUAGGACAGCUCAUAUAAGCAUGUGAUACCAGCUAGAAAACUAGCCCUUGGCAGCACUUUACAUGAGGAUCACCCAUGUCCC
apparent Kd (MS2 coat protein [1]; [3]): 165 nM | apparent Kd (MS2 coat protein [1]; [4]): 460 nM

AGCGACAUGCAUGAUACCAGCUACAUGAGGAUCACCCAUGUACGUCAGUAAUGACUGUGUAGCCCUUGGCAGCAUAGAGCAUGUC
apparent Kd (MS2 coat protein [1]; [3]): 18.3 nM | apparent Kd (MS2 coat protein [1]; [4]): 48.6 nM

CAAGAAGUAACUGAUACCAGUGUACUGACAUGAGGAUCACCCAUGUUGGGUUUUGUUGUACACCCUUGGCAGCAGAAUCUUCUUG
apparent Kd (MS2 coat protein [1]; [3]): 66.8 nM | apparent Kd (MS2 coat protein [1]; [4]): 90.5 nM

ACAUCCAGGUUAAUCGUGGGCAUGGUCGAUACCAGUAUUUUAAUCUACCCUUGGCAGCGACAUGAGGAUCACCCAUGUGCGAUGA
apparent Kd (MS2 coat protein [1]; [3]): 24.6 nM | apparent Kd (MS2 coat protein [1]; [4]): 36.3 nM

ACGUCUCGAAAACUCGUAGUAACAAUAGAUACCAGUAGCGAGAGUUACCCUUGGCAGCUACAUGAGGAUCACCCAUGUACGAGGA
apparent Kd (MS2 coat protein [1]; [3]): 17.4 nM | apparent Kd (MS2 coat protein [1]; [4]): 17.2 nM

CCGAACAUGAGGAUCACCCAUGUUAGGGAUACCAGCCCAGACAUGGGCCCUUGGCAGCUCUAUAGCUGACGAAAGUCAGCAUCGG
apparent Kd (MS2 coat protein [1]; [5]): 58.5 nM | apparent Kd (MS2 coat protein [1]; [6]): 30.5 nM

UAUAUAUAAAUUGAUACCAGCGAGAAAACAUGAGGAUCACCCAUGUUCGCCCAUGUUAAGCGCCCUUGGCAGCAAUAUUAUUAUU
apparent Kd (MS2 coat protein [1]; [3]): 24.5 nM | apparent Kd (MS2 coat protein [1]; [4]): 73 nM

CGAUACGUAACUGAUACCAGUGUACUGACAUGAGGAUCACCCAUGUUGGGUUUUGUUGUACACCCUUGGCAGCAGAAUCGUAUCG
apparent Kd (MS2 coat protein [1]; [3]): 67.5 nM | apparent Kd (MS2 coat protein [1]; [4]): 96.1 nM

GUUAUGGACCUGGAUACCAGCUGGUACAAGGGCGGUCUACAUGAGGAUCACCCAUGUGUCAGCCCUUGGCAGCCAGCAACCCACU
apparent Kd (MS2 coat protein [1]; [3]): 9.88 nM | apparent Kd (MS2 coat protein [1]; [4]): 11.4 nM

UGUAACAUGAGGAUCACCCAUGUAAGUGAUACCAGAUAAGUAGUAGUCCCUUGGCAGCAUAUUGGGAAAGUGUAUAGUCUAUACG
apparent Kd (MS2 coat protein [1]; [5]): 52.8 nM | apparent Kd (MS2 coat protein [1]; [6]): 65.1 nM

AAUUUGUCGGGUGAUACCAGCCUCGGCGCGUCUCGCGCUGAACAUGAGGAUCACCCAUGUGGCCCUUGGCAGCACAUGACAAAUC
apparent Kd (MS2 coat protein [1]; [5]): 670 nM | apparent Kd (MS2 coat protein [1]; [6]): 38.2 nM

ACCCUAGCGAUCGCUCGCUAGGGUGCGGAUACCAGCGAGGUCCAUCGCCCUUGGCAGCCGAACAUGAGGAUCACCCAUGUCGGUA
apparent Kd (MS2 coat protein [1]; [5]): 10.7 nM | apparent Kd (MS2 coat protein [1]; [6]): 14.3 nM

UUAUUUAUAUUAGAUACCAGUUUAAUGGCCGCAAAUCCUGACAUGAGGAUCACCCAUGUAAGCCCUUGGCAGCUGGUAUGGGUUU
apparent Kd (MS2 coat protein [1]; [3]): 19.3 nM | apparent Kd (MS2 coat protein [1]; [4]): 20.7 nM

AUCGUACCUGAUGAUACCAGCAUGUGCUCGUAACAUGAGGAUCACCCAUGUGAUCAGUAAUGCCCUUGGCAGCAUGAUCGGUACA
apparent Kd (MS2 coat protein [1]; [5]): 57.9 nM | apparent Kd (MS2 coat protein [1]; [6]): 14.3 nM

GAUCUGUCGGGUGAUACCAGCCUCGGCACAUCUCGUGCCGAACAUGAGGAUCACCCAUGUGGCCCUUGGCAGCACAUGACAAAUC
apparent Kd (MS2 coat protein [1]; [5]): 362 nM | apparent Kd (MS2 coat protein [1]; [6]): 55.1 nM

AUUAAAAGUUGUGAUACCAGACGAACAUGAGGAUCACCCAUGUAACUUUUAGGUGUUGUAGUCCCUUGGCAGCACUAUGUAGUUA
apparent Kd (MS2 coat protein [1]; [5]): 43.6 nM | apparent Kd (MS2 coat protein [1]; [6]): 38.2 nM

CAAUACGUAACUGAUACCAGUGUACUGACAUGAGGAUCACCCAUGUUGGGUUUUGUUGUACACCCUUGGCAGCAGAAUCGUAUUG
apparent Kd (MS2 coat protein [1]; [3]): 70.1 nM | apparent Kd (MS2 coat protein [1]; [4]): 93.7 nM

AGACAUGAGGAUCACCCAUGUAGUAUGGAUACCAGAUCCAGAUUUAUCCCUUGGCAGCUGUGGUACAGUGAUGGAUUGCUCCUAG
apparent Kd (MS2 coat protein [1]; [3]): 31 nM | apparent Kd (MS2 coat protein [1]; [4]): 40.8 nM

UUGUACGAAACUGAUACCAGCCAGCAAUGCCACCAAGAGCACAUGAGGAUCACCCAUGUUGGCCCUUGGCAGCAGGACAAUAAGC
apparent Kd (MS2 coat protein [2]; [3]): 8.63 nM | apparent Kd (MS2 coat protein [2]; [4]): 9.47 nM

CCACUACAUGAGGAUCACCCAUGUCAGGAUAUCAACCACGCCUCUCCUUGGACGUAGAUGAGAAGGGACGUGGG
apparent Kd (MS2 coat protein [2]; [7]): 16.7 nM | apparent Kd (MS2 coat protein [2]; [8]): 28.2 nM

GCAAAAUACAUGAGGAUCACCCAUGUUAAGUGGGCCUGAACAAGAAGGCAGCAAAUUUUAUUUUCUGAGGAUAUUGGCAUAUAU
apparent Kd (MS2 coat protein [2]; [7]): 30.2 nM | apparent Kd (MS2 coat protein [2]; [8]): 36.8 nM

CUUAAGUGAGGAUAUCGUGGGACUACAUUAAUGAGAAUCAGCGAGAAGGCACAUGAGGAUCACCCAUGUGGUAA
apparent Kd (MS2 coat protein [2]; [7]): 18.6 nM | apparent Kd (MS2 coat protein [2]; [8]): 76.2 nM

CGGUCCACUGAGAAGGCUCACUCCAUGCCGAGGAGAGGAUAUCAAACCUAUAUUGCACGCAGCGAACAUGAGGAUCACCCAUGU
apparent Kd (MS2 coat protein [2]; [9]): 11 nM | apparent Kd (MS2 coat protein [2]; [10]): 8.73 nM

UCAAGGUCAGGAUAUUUAUACAGUCGAUUACGAGGAUGUCGAAAGAAGGGACAUGAGGAUCACCCAUGUGGUAC
apparent Kd (MS2 coat protein [2]; [7]): 43 nM | apparent Kd (MS2 coat protein [2]; [8]): 57.7 nM

AGGUCGAAACUAGGAUAUCUUCACUAUGUCAGAAGAGAAGGAGUAGAGCAUGACAGUGAUAGUACAUGAGGAUCACCCAUGUUA
apparent Kd (MS2 coat protein [2]; [7]): 18.8 nM | apparent Kd (MS2 coat protein [2]; [8]): 15.7 nM

UUAUAUUCUCAAUCGCCAUGUGCUUUAGAUACCAGUCUGAUAAAUGACCCUUGGCAGCUAGAGACAUGAGGAUCACCCAUGUCUU
apparent Kd (MS2 coat protein [2]; [3]): 10.6 nM | apparent Kd (MS2 coat protein [2]; [4]): 29.8 nM

GACGAGUAGACGGCCGCCACUAUGCUGCGCAGCCCUAGAAACGCACAUGAGGAUCACCCAUGUCUUAGGACCGGGUCGAACUUAA
apparent Kd (MS2 coat protein [2]; designed as: ON switch for tryptophan, no ligand): 78.5 nM | apparent Kd (MS2 coat protein [2]; ligand present: tryptophan, designed as: ON switch for tryptophan): 65.7 nM

UAUGUAUAGAAGGAUAUCUAAUUACGCCCGAUAAGAGAAGGUCUGACAUGAGGAUCACCCAUGUUAUGGGAGGC
apparent Kd (MS2 coat protein [2]; [7]): 18.1 nM | apparent Kd (MS2 coat protein [2]; [8]): 23.3 nM

GCCUAUAUUGUCAGGAUAUGCAUAAAGGAAAAGAAGCAGAAGGGACAUGAGGAUCACCCAUGUUACAGCCAAUA
apparent Kd (MS2 coat protein [2]; [7]): 6.84 nM | apparent Kd (MS2 coat protein [2]; [8]): 12.6 nM

UCUGUGAUUCAAGGAUAUAAGUCGAGUGCUUGCUUAGAAGGUGACGAACAUGAGGAUCACCCAUGUGCUUUAUUCUUAUGCAUC
apparent Kd (MS2 coat protein [2]; [7]): 29.2 nM | apparent Kd (MS2 coat protein [2]; [8]): 25.6 nM

GUUUCCUCAGGAUAUUACUGCCGGGACAUGAGGAUCACCCAUGUGGCCUCCGUAAGGCUAUAAGAAGGGAGGCGUC
apparent Kd (MS2 coat protein [2]; [7]): 111 nM | apparent Kd (MS2 coat protein [2]; [8]): 157 nM

GCAAUACAUGAGGAUCACCCAUGUUUUAGAUACGAAGGAUAUGUGUAAGCGUACUAAUGUACAGAAGGUCGGAUUU
apparent Kd (MS2 coat protein [2]; [9]): 13.1 nM | apparent Kd (MS2 coat protein [2]; [10]): 9.26 nM

AGACAUGAGGAUCACCCAUGUUUGUGUAUCUGACCGCGCACUAGAAGGGAUUGGACAACUUACUAUCAGGAUAUAGACAACGGU
apparent Kd (MS2 coat protein [2]; [9]): 8.4 nM | apparent Kd (MS2 coat protein [2]; [10]): 6.95 nM

UCAACAUGAGGAUCACCCAUGUCAUCGGCGUUCUCAGACACUAGAAGGAACAGGCGUAUCUGCGGUUAGGAUAUAGACACACAU
apparent Kd (MS2 coat protein [2]; [7]): 31.3 nM | apparent Kd (MS2 coat protein [2]; [8]): 31 nM
